Where “and” joins values, the source holds several entries; their conditions need not be identical. Equal values may be shown once.
How the values were obtained:
Histamine H1 receptor [1] = molecular target: T1, Histamine H1 receptor (Cavia porcellus, UniProt P31389); assay: Effective concentration against histamine H1 receptor in guinea pig ileum; type: tissue-based
[2] = molecular target: Histamine H2 receptor (Cavia porcellus) (UniProt P47747); settings: Cardiac atrium
[3] = molecular target: Histamine H1 receptor (Cavia porcellus) (UniProt P31389); assay: (§1) Equilibrium dissociation constant (pKp) against histamine H1 receptor in guinea pig ileum; type: tissue-based
Chain of Histamine H1 receptor (Cavia porcellus) (P31389 whole entry): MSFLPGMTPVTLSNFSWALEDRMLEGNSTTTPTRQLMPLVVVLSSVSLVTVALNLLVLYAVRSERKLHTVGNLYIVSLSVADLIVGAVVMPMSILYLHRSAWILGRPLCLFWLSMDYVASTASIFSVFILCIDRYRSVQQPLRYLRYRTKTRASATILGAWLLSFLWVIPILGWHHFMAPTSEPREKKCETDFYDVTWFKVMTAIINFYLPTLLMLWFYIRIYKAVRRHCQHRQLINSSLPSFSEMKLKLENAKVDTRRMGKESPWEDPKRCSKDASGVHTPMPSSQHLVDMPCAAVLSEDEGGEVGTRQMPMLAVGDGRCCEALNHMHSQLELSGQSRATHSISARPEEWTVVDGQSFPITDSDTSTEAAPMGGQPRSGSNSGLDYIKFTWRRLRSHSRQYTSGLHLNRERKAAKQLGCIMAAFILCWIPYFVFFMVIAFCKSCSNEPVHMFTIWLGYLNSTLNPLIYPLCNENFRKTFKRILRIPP

[4] = molecular target: Histamine H1 receptor (Cavia porcellus) (UniProt P31389); assay: Concentration required for agonistic activity against histamine in guinea pig ileum; type: functional, tissue-based
[5] = molecular target: Histamine H1 receptor (Cavia porcellus) (UniProt P31389); assay: Maximum response (E max) against histamine H1 receptor in guinea pig ileum; type: tissue-based
Cavia porcellus [6] = organism: Cavia porcellus; assay: Apparent pA2 value at 3 nM concentration of mepyramine in guinea pig ileum; type: functional; settings: read-out: pA2 (converted)
Cavia porcellus [7] = organism: Cavia porcellus; assay: Apparent pD2 value of compound at 3 nM concentration of mepyramine in guinea pig ileum; type: functional
Cavia porcellus [8] = organism: Cavia porcellus; assay: Apparent pA2 value of compound at 100 nM concentration of mepyramine in guinea pig aorta
Cavia porcellus [9] = organism: Cavia porcellus; assay: Apparent pA2 value of compound at 3 nM concentration of mepyramine in guinea pig ileum
[10] = molecular target: Histamine H1 receptor (Cavia porcellus) (UniProt P31389); assay: Maximum response (E max) against H1 receptor in guinea pig ileum; type: tissue-based
[11] = molecular target: Muscarinic acetylcholine receptor M3 (Cavia porcellus, UniProt Q8VH26); assay: Antagonistic activity for carbachol induced contractions in guinea pig ileum against Muscarinic acetylcholine receptor M3 in the presence of mepyramine at a concentration of 1-3 micro M; type: functional, tissue-based; settings: read-out: pA2 (converted)
Chain of Muscarinic acetylcholine receptor M3 (Q8VH26 whole entry): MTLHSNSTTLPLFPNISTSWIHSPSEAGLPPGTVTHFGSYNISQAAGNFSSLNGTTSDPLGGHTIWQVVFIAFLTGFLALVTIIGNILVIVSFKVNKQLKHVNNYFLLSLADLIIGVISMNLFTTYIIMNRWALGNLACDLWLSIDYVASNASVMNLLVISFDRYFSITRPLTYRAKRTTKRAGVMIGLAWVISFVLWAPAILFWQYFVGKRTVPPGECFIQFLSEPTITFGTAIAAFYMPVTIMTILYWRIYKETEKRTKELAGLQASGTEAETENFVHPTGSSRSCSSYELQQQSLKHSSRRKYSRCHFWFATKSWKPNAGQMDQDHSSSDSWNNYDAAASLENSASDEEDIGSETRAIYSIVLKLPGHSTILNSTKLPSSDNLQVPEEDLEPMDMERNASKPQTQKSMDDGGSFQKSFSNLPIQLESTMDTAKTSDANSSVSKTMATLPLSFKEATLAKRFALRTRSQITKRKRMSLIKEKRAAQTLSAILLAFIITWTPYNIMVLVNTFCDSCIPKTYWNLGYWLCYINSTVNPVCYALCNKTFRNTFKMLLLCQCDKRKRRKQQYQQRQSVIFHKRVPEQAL

Histamine H3 receptor = Histamine H3 receptor (Cavia porcellus, UniProt Q9JI35); assay: Tested for Antagonistic activity at histamine H3 receptor in guinea pig ileal longitudinal muscle in the presence of mepyramine at a concentration of 1-3 micro M; type: functional; settings: read-out: pA2 (converted)
Chain of Histamine H3 receptor (Q9JI35 whole entry): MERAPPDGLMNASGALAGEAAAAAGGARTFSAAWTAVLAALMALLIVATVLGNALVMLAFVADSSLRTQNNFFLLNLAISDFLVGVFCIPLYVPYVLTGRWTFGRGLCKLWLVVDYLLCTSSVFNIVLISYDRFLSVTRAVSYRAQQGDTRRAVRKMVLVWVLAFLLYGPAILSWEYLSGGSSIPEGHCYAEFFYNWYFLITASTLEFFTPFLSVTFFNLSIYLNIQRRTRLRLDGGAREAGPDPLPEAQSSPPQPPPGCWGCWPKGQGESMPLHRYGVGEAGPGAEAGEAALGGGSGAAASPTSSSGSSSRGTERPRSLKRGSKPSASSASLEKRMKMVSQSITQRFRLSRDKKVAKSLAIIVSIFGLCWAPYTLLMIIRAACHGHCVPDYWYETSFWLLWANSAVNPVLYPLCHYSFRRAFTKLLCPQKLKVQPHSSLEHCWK
Procedure, shortened: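 Field-stimulated ileal longitudinal muscle (15 V, 0.5 ms, 0.1 Hz), 37 °C, mepyramine 1–3 μM throughout. […] Antagonists used only at concentrations not blocking M3 receptors; apparent pA2 from rightward shift.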

Histamine H1 receptor [12] = molecular target: T1, Histamine H1 receptor; assay: Effective concentration against histamine H1 receptor in endothelium-Denuded rings of guinea pig Aorta
Histamine H1 receptor [13] = molecular target: T1, Histamine H1 receptor; assay: Apparent pA2 value of compound at 10 nM concentration of mepyramine in guinea pig aorta
[14] = molecular target: Histamine H1 receptor (Rattus norvegicus) (UniProt P31390); assay: Maximum response (E max) against H1 receptor in rat aorta; type: tissue-based
Chain of Histamine H1 receptor (Rattus norvegicus) (P31390 whole entry): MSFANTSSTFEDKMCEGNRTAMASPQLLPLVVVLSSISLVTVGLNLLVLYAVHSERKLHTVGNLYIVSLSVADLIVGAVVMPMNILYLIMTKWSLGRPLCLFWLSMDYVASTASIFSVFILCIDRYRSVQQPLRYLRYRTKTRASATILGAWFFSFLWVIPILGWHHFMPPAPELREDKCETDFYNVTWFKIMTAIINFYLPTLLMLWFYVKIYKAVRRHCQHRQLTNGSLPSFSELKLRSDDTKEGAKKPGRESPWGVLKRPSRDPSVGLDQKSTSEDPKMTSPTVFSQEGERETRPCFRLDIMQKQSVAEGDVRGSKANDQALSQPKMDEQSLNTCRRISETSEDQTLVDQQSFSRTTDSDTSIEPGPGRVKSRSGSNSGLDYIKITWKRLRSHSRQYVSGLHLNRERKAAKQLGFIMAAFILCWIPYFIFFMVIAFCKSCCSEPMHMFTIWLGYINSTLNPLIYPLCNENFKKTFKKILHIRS

Histamine H1 receptor [15] = molecular target: T2, Histamine H1 receptor (Rattus norvegicus, UniProt P31390); assay: Apparent pA2 value of compound at 50 nM concentration of mepyramine in rat aorta; type: functional, tissue-based; settings: read-out: pA2 (converted)
T2 sequence (P31390 whole entry): as above

Histamine H1 receptor [16] = molecular target: T2, Histamine H1 receptor; assay: (§2) Effective concentration against histamine H1 receptor in rat aorta
Cavia porcellus [17] = organism: Cavia porcellus; assay: Full pA2 value of compound at 3-30 nM concentration of mepyramine in guinea pig ileum; type: functional; settings: read-out: pA2 (converted)
Histamine H1 receptor [18] = molecular target: T1, Histamine H1 receptor; assay: Apparent pA2 value of compound at 10 nM concentration of mepyramine in guinea pig aorta; remark: listed apart in the source
Cavia porcellus [19] = organism: Cavia porcellus; assay: tissue or blood; settings: Ileum, read-out: pA2 (converted)
Histamine H1 receptor [20] = molecular target: T2, Histamine H1 receptor; assay: as §2; type: tissue-based
[21] = molecular target: Histamine H1 receptor (Cavia porcellus) (UniProt P31389); assay: as §1; type: functional, tissue-based
Cavia porcellus [22] = organism: Cavia porcellus; assay: Apparent pA2 value of compound at 10 nM concentration of mepyramine in guinea pig aorta
[23] = molecular target: Histamine H1 receptor (Cavia porcellus) (UniProt P31389); assay: Concentration required for agonistic activity against histamine H1 receptor in guinea pig ileum; type: functional, tissue-based
Cavia porcellus [24] = organism: Cavia porcellus; assay: Full pA2 value of compound at 2-100 nM concentration of mepyramine in guinea pig ileum; type: functional; settings: read-out: pA2 (converted)
Histamine H1 receptor [25] = molecular target: T1, Histamine H1 receptor; assay: Apparent pA2 value of compound at 10 nM concentration of mepyramine in guinea pig aorta; remark: listed apart in the source
[26] = molecular target: Histamine H1 receptor (Cavia porcellus) (UniProt P31389); assay: Maximum response (E max) against Histamine H1 receptor in guinea pig ileum; type: tissue-based
Histamine H2 receptor = Histamine H2 receptor (Cavia porcellus, UniProt P47747); assay: Tested for inhibition of histamine H2 receptor-induced rise in heart rate in guinea pig right atrium in the presence of mepyramine at a concentration of 0.3 micro M; type: tissue-based, Cardiac atrium
Chain of Histamine H2 receptor (P47747 whole entry): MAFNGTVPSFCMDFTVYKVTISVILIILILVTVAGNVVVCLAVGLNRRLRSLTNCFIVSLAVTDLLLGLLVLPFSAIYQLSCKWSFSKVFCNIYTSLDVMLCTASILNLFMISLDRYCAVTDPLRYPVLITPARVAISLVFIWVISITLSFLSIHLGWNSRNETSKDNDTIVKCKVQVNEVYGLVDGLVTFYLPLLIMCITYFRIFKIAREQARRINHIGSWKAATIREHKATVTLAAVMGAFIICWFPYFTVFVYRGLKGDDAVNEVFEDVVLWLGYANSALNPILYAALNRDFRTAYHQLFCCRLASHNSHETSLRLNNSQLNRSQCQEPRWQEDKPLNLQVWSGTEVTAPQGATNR

Chain of Histamine H2 receptor (Cavia porcellus) (P47747 whole entry): as above
T1 sequence (P31389 whole entry): as the sequence (P31389 whole entry) above

EC50 (Histamine H1 receptor [1]) [nM]	pD2 [2]	pKp [3]	Concentration [4] [µM]	Emax [5]	Kb [11] [nM]	Kb (Histamine H3 receptor) [nM]	EC50 (Histamine H1 receptor [12]) [nM]	Structure (SMILES)	Kb (Cavia porcellus [6]) [nM]	further results
13.5	4.77	6.88	3	88%	–	–	–	c1ccc(C(CCc2nc(CCNCCCCc3cccnc3)c[nH]2)c2ccccc2)cc1	1.7	–
269	4.36	5.69	10	48%	–	–	–	c1ccc(C(CCc2nc(CCNCCCc3ccncc3)c[nH]2)c2ccccc2)cc1	–	pD2 (Cavia porcellus [7]): 8.49
–	–	6.45	–	–	–	–	–	CNCCc1c[nH]c(CCC(c2ccccc2)c2ccccc2)n1	–	Kb (Cavia porcellus [8]): 1.78 nM
24	4.59	6.56	10	84%	–	–	–	c1ccc(C(CCc2nc(CCNCCCCc3ccncc3)c[nH]2)c2ccccc2)cc1	1.12	–
21.4	4.96	7.13	3	–	457	> 316	–	c1ccc(C(CCc2nc(CCNCCCc3ccccn3)c[nH]2)c2ccccc2)cc1	–	Kb (Cavia porcellus [9]): 1.66 nM; Emax [10]: 80%
13.5	3.92	7.14	0.1	95%	776	123	–	c1ccc(C(CCc2nc(CCNCCCc3c[nH]cn3)c[nH]2)c2ccccc2)cc1	1.86	–
–	–	–	–	–	–	–	158	NCCc1cnc(CCC(c2ccccc2)c2ccccc2)[nH]1	–	–
77.6	4.62	6.52	10	64%	7080	> 501	83.2	c1ccc(C(CCc2nc(CCNCCc3cccnc3)c[nH]2)c2ccccc2)cc1	0.851	Emax [10]: 64%; Kb (Histamine H1 receptor [13]): 3.24 nM
6.92	4.78	7.45	3	89%	741	> 501	14.1	c1ccc(C(CCc2nc(CCNCCCCc3ccccn3)c[nH]2)c2ccccc2)cc1	–	Emax [14]: 65%; Kb (Histamine H1 receptor [15]): 6.17 nM; Emax [10]: 89%; EC50 (Histamine H1 receptor [16]): 240 nM; Kb (Cavia porcellus [17]): 0.661 nM; Kb (Histamine H1 receptor [18]): 1.62 nM
115	4.37	6.02	10	78%	1000	> 501	–	c1ccc(C(CCc2nc(CCNCCc3ccncc3)c[nH]2)c2ccccc2)cc1	1.48	–
–	–	–	–	–	–	–	–	NCCc1c[nH]cn1 [HISTAMINE]	–	Kb (Cavia porcellus [19]): 0.851 nM
21.4	4.37	–	10	92%	5010	> 501	81.3	c1ccc(C(CCc2nc(CCNCCc3ccccn3)c[nH]2)c2ccccc2)cc1	–	Kb (Cavia porcellus [9]): 1.74 nM; EC50 (Histamine H1 receptor [20]): 525 nM; pKp [21]: 7.15; Emax [14]: 59%; Kb (Histamine H1 receptor [15]): 10.5 nM; Emax [10]: 92%; Kb (Histamine H1 receptor [18]): 4.37 nM
–	–	6.04	–	100% and 84%	–	–	–	NCCc1c[nH]c(CCC(c2ccccc2)c2ccccc2)n1	–	Emax [14]: 50%; Kb (Cavia porcellus [22]): 0.977 nM; Concentration [23]: 3 µM
95.5	4.12	5.9	10	57%	–	–	–	c1ccc(C(CCc2nc(CCNCCCCCc3ccncc3)c[nH]2)c2ccccc2)cc1	–	pD2 (Cavia porcellus [7]): 8.63
117	4.05	6.18	10	48%	–	–	–	c1ccc(C(CCc2nc(CCNCCCc3cccnc3)c[nH]2)c2ccccc2)cc1	1.82	–
123	4.12	6.17	10	86%	417	10.2	–	c1ccc(C(CCc2nc(CCNCCCCc3c[nH]cn3)c[nH]2)c2ccccc2)cc1	–	Kb (Cavia porcellus [9]): 1.7 nM
–	–	–	–	–	–	–	39.8	CNCCc1cnc(CCC(c2ccccc2)c2ccccc2)[nH]1	–	–
15.5	5.02	6.74	3	83%	513	> 316	–	c1ccc(C(CCc2nc(CCNCCCCCc3ccccn3)c[nH]2)c2ccccc2)cc1	1.82	–
5.5	–	7.67	–	–	4790	> 1000	9.77	c1ccc(C(CCc2nc(CCNCCc3cnc[nH]3)c[nH]2)c2ccccc2)cc1	–	Kb (Cavia porcellus [24]): 1.48 nM; Emax [14]: 56%; Kb (Histamine H1 receptor [15]): 9.55 nM; Emax [10]: 96%; EC50 (Histamine H1 receptor [16]): 295 nM; Kb (Histamine H1 receptor [25]): 3.24 nM; Concentration [23]: 0.1 µM; Emax [26]: 96%; EC50 (Histamine H2 receptor): 10000 nM
26.3	5.25	6.61	3	84%	562	> 316	–	c1ccc(C(CCc2nc(CCNCCCCCc3cccnc3)c[nH]2)c2ccccc2)cc1	1.48	–

From ChEMBL document CHEMBL1145924 (J Med Chem, 2003)
